We go through 33 compounds from ChEMBL document CHEMBL1155477, “Benzothiophene containing Rho kinase inhibitors: Efficacy in an animal model of glaucoma” (Bioorg Med Chem Lett, 2010).

≈ marks a conversion by molar mass, not a printed value. Calls of active or inactive are those of the source. No cut-off for these calls is given here. Bounds are passed on as bounds.

The target of series [1] is T1, Rho-associated protein kinase 1 (Homo sapiens, UniProt Q13464). As to the kind of experiment: Inhibition of ROCK1 assessed as ATP cunsumption.
Target sequence in this assay (Q13464 whole entry): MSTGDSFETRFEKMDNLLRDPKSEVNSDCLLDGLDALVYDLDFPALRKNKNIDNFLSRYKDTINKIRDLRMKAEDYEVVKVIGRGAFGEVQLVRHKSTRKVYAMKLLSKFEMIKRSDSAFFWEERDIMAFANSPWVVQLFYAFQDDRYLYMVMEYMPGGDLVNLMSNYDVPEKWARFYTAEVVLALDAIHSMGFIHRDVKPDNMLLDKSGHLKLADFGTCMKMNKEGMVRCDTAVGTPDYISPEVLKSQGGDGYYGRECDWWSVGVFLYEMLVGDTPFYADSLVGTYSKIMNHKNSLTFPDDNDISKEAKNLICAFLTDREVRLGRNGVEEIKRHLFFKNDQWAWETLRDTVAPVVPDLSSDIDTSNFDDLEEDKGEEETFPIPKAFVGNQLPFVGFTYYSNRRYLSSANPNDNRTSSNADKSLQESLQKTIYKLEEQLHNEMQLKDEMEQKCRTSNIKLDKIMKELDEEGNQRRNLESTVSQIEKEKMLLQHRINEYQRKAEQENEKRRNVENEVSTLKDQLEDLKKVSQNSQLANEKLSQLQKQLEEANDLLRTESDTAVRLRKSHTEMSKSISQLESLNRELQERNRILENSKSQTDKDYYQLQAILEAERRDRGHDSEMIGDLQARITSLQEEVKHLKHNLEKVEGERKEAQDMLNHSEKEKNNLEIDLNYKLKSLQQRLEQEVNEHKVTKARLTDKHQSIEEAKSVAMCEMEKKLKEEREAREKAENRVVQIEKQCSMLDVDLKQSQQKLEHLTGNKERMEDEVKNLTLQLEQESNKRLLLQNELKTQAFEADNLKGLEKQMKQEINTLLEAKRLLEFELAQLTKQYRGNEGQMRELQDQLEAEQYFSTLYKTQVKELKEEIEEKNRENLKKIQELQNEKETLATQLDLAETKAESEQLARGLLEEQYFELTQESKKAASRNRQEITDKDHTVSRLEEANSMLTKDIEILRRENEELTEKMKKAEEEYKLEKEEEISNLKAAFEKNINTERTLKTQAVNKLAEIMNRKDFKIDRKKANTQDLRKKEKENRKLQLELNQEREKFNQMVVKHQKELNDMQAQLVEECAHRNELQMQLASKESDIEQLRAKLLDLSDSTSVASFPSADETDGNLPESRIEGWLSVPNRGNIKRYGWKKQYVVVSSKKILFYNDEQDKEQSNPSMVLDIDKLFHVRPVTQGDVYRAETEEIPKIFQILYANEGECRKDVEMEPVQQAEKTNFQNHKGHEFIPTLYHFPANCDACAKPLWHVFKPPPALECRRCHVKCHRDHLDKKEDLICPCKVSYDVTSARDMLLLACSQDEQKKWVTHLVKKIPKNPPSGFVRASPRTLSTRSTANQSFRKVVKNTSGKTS
Series [2] deals with T1, Rho-associated protein kinase 1. Description: Inhibition of ROCK1 assessed as ATP cunsumption relative to control. In short, it runs like this:
(§1)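 ROCK1 enzyme reaction in 20 mM Tris-HCl pH 7.5, 10 mM MgCl2, 0.4 mM CaCl2, 0.15 mM EGTA, 0.1 mg/ml BSA. Compounds are run as an 11-point half-log series (final top 96 µM, 1% DMSO, 2–4 replicate wells) for 2 h at 30 °C. Readout is Easylite luminescence, normalized to DMSO and HMN-1152 controls. Values are means of ≥2 independent experiments.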
Target sequence in this assay (Q13464 2-1354 limits assumed): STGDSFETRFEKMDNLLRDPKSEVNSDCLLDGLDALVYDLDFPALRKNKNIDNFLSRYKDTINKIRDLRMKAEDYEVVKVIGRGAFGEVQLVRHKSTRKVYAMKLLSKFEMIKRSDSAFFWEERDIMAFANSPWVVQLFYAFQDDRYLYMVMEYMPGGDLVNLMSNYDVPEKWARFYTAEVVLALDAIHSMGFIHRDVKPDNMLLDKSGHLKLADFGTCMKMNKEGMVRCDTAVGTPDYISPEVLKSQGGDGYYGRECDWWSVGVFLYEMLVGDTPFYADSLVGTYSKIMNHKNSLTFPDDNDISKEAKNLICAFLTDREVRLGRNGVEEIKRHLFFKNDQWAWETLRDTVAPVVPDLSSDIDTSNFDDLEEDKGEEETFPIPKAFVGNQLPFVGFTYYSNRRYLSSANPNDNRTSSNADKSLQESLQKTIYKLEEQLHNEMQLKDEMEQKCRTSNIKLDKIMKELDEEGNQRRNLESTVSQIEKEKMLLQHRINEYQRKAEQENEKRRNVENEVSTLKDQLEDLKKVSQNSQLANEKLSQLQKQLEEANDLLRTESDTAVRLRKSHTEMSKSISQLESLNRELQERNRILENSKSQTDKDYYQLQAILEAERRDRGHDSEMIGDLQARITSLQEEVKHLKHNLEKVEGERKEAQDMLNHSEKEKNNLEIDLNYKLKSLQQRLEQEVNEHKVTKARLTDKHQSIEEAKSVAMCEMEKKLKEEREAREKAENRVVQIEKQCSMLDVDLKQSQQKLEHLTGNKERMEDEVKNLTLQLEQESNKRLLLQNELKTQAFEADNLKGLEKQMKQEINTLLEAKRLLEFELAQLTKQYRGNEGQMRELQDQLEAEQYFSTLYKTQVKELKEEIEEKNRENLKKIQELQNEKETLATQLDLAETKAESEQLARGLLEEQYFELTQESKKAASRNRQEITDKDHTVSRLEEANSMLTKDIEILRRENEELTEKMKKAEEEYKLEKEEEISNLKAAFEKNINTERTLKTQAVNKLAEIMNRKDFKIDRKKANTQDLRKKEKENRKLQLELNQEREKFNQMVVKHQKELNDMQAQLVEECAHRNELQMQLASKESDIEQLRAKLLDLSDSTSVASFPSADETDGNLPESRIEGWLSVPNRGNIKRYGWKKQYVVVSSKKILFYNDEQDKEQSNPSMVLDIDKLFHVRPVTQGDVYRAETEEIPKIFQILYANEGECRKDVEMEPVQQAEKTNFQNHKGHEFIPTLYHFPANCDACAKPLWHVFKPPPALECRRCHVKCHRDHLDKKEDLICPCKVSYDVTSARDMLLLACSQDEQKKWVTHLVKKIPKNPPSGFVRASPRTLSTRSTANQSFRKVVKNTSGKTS

The target is the same in series [3]. As to the kind of experiment: Inhibition of ROCK1 in human GTM3 cells up to 10 uM by impedance assay. In kind it is cell-based.
Target sequence in this assay (Q13464 2-1354 limits assumed): as above
For series [4], the system named is GTM3. As to the kind of experiment: Change in cellular morphology of human GTM3 cells assessed as decrease in vinculin staining density by immunofluorescence relative to control. The format is functional, cell-based. In short, it runs like this: (§2)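 GTM-3 cells plated on glass coverslips one day before use, exposed to compound or DMSO control for 3 h, fixed in 2% paraformaldehyde in PBS 10 min at rt, then indirect immunofluorescence with anti-vinculin mAb and Alexa-488 anti-mouse F(ab')2 secondary; vinculin staining density and intensity compared with DMSO-treated cells.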

The test system of series [5] is GTM3. Description: Change in cellular morphology of human GTM3 cells assessed as decrease in vinculin staining intensity by immunofluorescence relative to control. The format is functional, cell-based. The gist of the method:
as §2

For series [6], the system named is Cynomolgus monkey. Description: Reduction of intraocular pressure in laser-induced ocular hypertensive cynomolgus monkey at 250 ug/eye after 1 hr. More on the design: scale not given: the % may be the effect or the level left. The format is functional, Macaca fascicularis.
The test system of series [7] is Cynomolgus monkey. Description: Reduction of intraocular pressure in laser-induced ocular hypertensive cynomolgus monkey at 250 ug/eye after 3 hrs. The format is functional, Macaca fascicularis. The arrangement: scale not given: the % may be the effect or the level left.
Series [8] deals with Cynomolgus monkey. Description: Reduction of intraocular pressure in ocular hypertensive cynomolgus monkey at 250 ug/eye after 3 hrs. The format is functional, Macaca fascicularis. More on the design: scale not given: the % may be the effect or the level left.
In series [9] the test system is Cynomolgus monkey. As to the kind of experiment: Reduction of intraocular pressure in laser-induced ocular hypertensive cynomolgus monkey at 250 ug/eye after 6 hrs. The format is functional, Macaca fascicularis. The arrangement: scale not given: the % may be the effect or the level left.
Series [10] has as its system Cynomolgus monkey. Description: Reduction of intraocular pressure in ocular hypertensive cynomolgus monkey at 250 ug/eye after 1 hr. In kind it is functional, Macaca fascicularis. The arrangement: scale not given: the % may be the effect or the level left.
Series [11] relates to Cynomolgus monkey. As to the kind of experiment: Reduction of intraocular pressure in ocular hypertensive cynomolgus monkey at 250 ug/eye after 6 hrs. In kind it is functional, Macaca fascicularis. The arrangement: scale not given: the % may be the effect or the level left.
Series [12] in a line: Aqueous solubility of the compound. The format is physicochemical. The note with it: water (aqueous).
Series [13] addresses T1, Rho-associated protein kinase 1. As to the kind of experiment: Inhibition of ROCK1 assessed as ATP cunsumption at 96 uM relative to control. The gist of the method:
as §1
Target sequence in this assay (Q13464 2-1354 limits assumed): as above

Series [14] shares this target. As to the kind of experiment: Inhibition of ROCK1 assessed as ATP cunsumption at 96 uM. In short, it runs like this:
as §1
Target sequence in this assay (Q13464 2-1354 limits assumed): as above

In series [15] the target is Aurora kinase B (Homo sapiens) (UniProt Q96GD4). Description: Inhibition of aurora B at 10 uM. In short, it runs like this: (§3)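 Single-concentration screen at 10 µM in functional assays of a commercial kinase panel; percent inhibition reported when at least 50%.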
Series [16] concerns the target Ribosomal protein S6 kinase alpha-5 (Homo sapiens) (UniProt O75582). Description: Inhibition of MSK1 at 10 uM. In short, it runs like this: as §3
The target in series [17] is T2, Serine/threonine-protein kinase Sgk1 (Homo sapiens) (UniProt O00141).
T2 sequence (whole entry): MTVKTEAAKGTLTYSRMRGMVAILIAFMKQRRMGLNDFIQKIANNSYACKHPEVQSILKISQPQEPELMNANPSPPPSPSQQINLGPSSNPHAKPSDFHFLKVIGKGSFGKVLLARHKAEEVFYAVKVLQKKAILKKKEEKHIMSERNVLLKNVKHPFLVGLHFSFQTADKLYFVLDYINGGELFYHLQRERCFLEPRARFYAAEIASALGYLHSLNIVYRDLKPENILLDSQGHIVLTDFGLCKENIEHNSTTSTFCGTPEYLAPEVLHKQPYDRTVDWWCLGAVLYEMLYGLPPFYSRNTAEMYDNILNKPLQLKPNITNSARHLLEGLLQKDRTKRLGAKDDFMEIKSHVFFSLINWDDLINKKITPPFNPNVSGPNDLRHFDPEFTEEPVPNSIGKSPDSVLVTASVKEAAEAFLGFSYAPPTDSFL
Description: Inhibition of SGk1 at 10 uM. The gist of the method:
as §3

Series [18] deals with Serine/threonine-protein kinase N1 (Homo sapiens) (UniProt Q16512). As to the kind of experiment: Inhibition of PKN1 at 10 uM. In short, it runs like this: as §3
Series [19] can be described thus: Inhibition of PKA at 10 uM.
Series [20] deals with Ribosomal protein S6 kinase beta-1 (Homo sapiens) (UniProt P23443). Description: Inhibition of p70S6K at 10 uM. The gist of the method: as §3
A short description of series [21]: Cytotoxicity against human GTM3 cells up to 30 uM after 24 hrs. In kind it is cell-based. The note with it: gtm3, 24 h.

Sequence of Ribosomal protein S6 kinase alpha-5 (Homo sapiens) (O75582 whole entry, looked up): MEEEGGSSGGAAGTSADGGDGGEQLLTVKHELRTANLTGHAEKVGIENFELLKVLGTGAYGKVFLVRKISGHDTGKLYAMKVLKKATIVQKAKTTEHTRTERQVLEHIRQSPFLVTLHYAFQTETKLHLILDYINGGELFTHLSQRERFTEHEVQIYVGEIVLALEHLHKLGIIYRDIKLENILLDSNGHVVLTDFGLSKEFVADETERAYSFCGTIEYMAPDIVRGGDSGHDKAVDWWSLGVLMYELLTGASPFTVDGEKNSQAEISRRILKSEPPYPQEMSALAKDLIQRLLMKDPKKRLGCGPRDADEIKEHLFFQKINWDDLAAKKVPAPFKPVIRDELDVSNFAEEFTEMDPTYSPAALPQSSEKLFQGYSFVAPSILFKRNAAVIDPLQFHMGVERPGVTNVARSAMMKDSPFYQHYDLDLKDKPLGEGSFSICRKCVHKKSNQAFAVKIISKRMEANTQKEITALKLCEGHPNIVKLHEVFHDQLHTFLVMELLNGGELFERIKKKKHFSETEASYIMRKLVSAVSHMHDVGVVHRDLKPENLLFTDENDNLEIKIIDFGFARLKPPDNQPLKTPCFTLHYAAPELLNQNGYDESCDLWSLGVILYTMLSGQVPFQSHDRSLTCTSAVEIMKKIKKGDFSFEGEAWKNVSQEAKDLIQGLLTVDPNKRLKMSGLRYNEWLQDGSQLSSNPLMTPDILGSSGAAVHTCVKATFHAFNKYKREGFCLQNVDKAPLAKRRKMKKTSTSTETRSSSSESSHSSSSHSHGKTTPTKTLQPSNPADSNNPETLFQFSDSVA
Sequence of Aurora kinase B (Homo sapiens) (Q96GD4 whole entry): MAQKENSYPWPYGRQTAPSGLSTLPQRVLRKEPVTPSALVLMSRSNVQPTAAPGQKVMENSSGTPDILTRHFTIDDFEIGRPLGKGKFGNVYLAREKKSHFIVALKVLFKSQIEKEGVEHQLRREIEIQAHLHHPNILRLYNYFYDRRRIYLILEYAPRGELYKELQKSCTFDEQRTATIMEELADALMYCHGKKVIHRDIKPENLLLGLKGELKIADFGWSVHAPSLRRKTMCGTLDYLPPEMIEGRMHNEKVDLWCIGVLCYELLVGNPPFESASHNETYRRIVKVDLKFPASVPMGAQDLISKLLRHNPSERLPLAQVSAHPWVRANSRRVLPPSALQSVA
Sequence of Serine/threonine-protein kinase N1 (Homo sapiens) (Q16512 2-942 limits assumed): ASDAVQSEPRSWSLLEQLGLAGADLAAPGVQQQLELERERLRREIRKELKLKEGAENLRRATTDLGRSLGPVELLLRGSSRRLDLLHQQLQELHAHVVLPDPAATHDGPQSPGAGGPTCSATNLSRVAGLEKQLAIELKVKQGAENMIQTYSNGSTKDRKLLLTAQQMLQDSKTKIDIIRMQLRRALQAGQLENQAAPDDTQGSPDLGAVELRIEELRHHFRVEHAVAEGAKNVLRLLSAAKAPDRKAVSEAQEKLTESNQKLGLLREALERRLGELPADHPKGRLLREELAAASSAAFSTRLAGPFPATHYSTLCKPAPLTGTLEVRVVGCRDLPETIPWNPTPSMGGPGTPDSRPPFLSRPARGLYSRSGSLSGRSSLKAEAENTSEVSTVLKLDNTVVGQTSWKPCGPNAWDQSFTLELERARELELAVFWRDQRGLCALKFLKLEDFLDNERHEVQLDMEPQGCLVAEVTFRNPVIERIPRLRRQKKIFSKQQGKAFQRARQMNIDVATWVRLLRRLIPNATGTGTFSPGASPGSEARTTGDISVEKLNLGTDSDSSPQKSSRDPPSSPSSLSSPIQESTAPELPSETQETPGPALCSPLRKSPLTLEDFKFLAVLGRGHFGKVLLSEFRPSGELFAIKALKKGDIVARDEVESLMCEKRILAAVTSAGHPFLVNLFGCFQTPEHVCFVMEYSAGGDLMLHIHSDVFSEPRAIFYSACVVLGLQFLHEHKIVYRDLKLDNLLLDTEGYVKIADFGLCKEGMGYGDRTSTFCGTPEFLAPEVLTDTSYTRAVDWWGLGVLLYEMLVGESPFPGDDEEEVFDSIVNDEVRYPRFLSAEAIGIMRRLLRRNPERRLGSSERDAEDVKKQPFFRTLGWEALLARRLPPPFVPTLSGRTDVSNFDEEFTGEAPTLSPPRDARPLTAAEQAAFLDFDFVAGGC

For the compound `Cc1c(-c2ccnc(N)n2)sc2ccc(Cc3ccccc3)cc12`, in [1], the IC50 (usually the midpoint of a concentration-inhibition curve) was found to be 580 nM.
As to `CNc1nccc(-c2sc3ccc(Cl)cc3c2C)n1`, in series [2], the Emax (as a rule, the greatest response seen or fitted, relative to the assay's reference) was 17%. Also, the IC50 in series [1] is 1200 nM. In addition, in series [3], the inhibition (commonly the drop in the measured response relative to a control, in per cent) is “inactive”.
`Cc1c(-c2ccnc3[nH]ccc23)sc2ccc(Cl)cc12`: the IC50 in series [1] turned out to be 7100 nM. In addition, the inhibition entry in series [3] is “inactive”.
Take `Cc1cncc2cccc(S(=O)(=O)N3CCCNCC3C)c12` (stereo not drawn): the result with GTM3 [4] and in the series on GTM3 [5] was Active.
Regarding `CCCC(N)c1ccc2sc(-c3ccnc(N)n3)c(C)c2c1` (racemic), the Activity is reported as -19.6% in the series with Cynomolgus monkey [6]; -24.1% in the series with Cynomolgus monkey [7]; -13.9% with Cynomolgus monkey [8]; -26% in the series on Cynomolgus monkey [9]; -20% with Cynomolgus monkey [10]; -12% with Cynomolgus monkey [11]. Moreover, the IC50 in [1] amounted to 20 nM.
Turning to `COC(=O)c1cccc(Cc2ccc3sc(-c4ccnc(N)n4)c(C)c3c2)c1`, the IC50 in [1] was 10000 nM.
On the same count and under the same terms, in the case of `O=S(=O)(c1cccc2c(I)cccc12)N1CCCNCC1` it was 38000 nM; in that of `COc1ccc(Cc2ccc3sc(-c4ccnc(N)n4)c(C)c3c2)cc1`, 7200 nM; in that of `Cc1c(-c2ccnc(N)n2)sc2ccc(Cc3cccc(C(=O)O)c3)cc12`, 60 nM.
On the same count and under the same terms, in the case of `CCC(N)c1ccc2sc(-c3ccnc(N)n3)c(C)c2c1` (racemic) it was 140 nM; in that of `Cc1c(-c2ccnc(N)n2)sc2ccc(C(N)c3cccc(Cl)c3)cc12` (racemic), 30 nM.
Same read-out and setting: for `Cc1c(-c2ccnc(N)n2)sc2ccc(C(N)c3ccccc3)cc12` (racemic) the value was 20 nM.
With `Cc1c(-c2ccnc(N)c2)sc2ccc(Cl)cc12`, the Emax in series [2] came out at 44%. In addition, the IC50 in [1] turned out to be 8300 nM. Moreover, in [3], the inhibition entry was “inactive”.
With `COc1cccc(Cc2ccc3sc(-c4ccnc(N)n4)c(C)c3c2)c1`, the IC50 in series [1] worked out at 230 nM. Besides, the concentration in solution in series [12] (solubility) was 40 µM (≈ 14.5 µg/mL).
Turning to `Cc1c(-c2ccnc(N)n2)sc2ccccc12`, the IC50 in series [1] stood at 2900 nM.
Consider `COc1cccc(C(N)c2ccc3sc(-c4ccnc(N)n4)c(C)c3c2)c1` (racemic), for which, in [2], the Emax turned out to be 46%. Moreover, in series [1], the IC50 was 20 nM.
Regarding `COc1ccccc1Cc1ccc2sc(-c3ccnc(N)n3)c(C)c2c1`, the half-inhibitory concentration (IC50) in series [1] was determined as 9700 nM.
As for `Cc1cccc(C(N)c2ccc3sc(-c4ccnc(N)n4)c(C)c3c2)c1` (racemic), in series [2], the Emax turned out to be 67%. For the same compound, the IC50 in series [1] turned out to be 50 nM.
In the case of `Cc1c(-c2ccnc(N)n2)sc2ccc(Nc3cccc(O)c3)cc12`, the solubility (commonly the concentration that dissolves in the medium under given conditions) in [12] was 30 µM (≈ 10.5 µg/mL).
As for `Cc1c(-c2ccnc(N)n2)sc2ccc(C(C)N)cc12` (racemic), the IC50 in series [1] came out at 400 nM.
The same measure, in the same setting: in the case of `Cc1c(-c2ccnc(N)n2)sc2ccc(C(N)C(C)C)cc12` (racemic) it was 60 nM.
With `Cc1c(-c2cc(N)ncn2)sc2ccc(Cl)cc12`, the IC50 in [1] came out at 13000 nM. Further, the inhibition entry in series [3] is “inactive”.
Regarding `Cc1c(-c2ccnc(N)n2)sc2ccc(-c3ccccc3)cc12`, in [13], the Emax came to 35%. In addition, in series [1], the IC50 turned out to be 4200 nM.
Consider `COc1ccc(C(N)c2ccc3sc(-c4ccnc(N)n4)c(C)c3c2)cc1` (racemic), for which the Emax in series [2] came out at 56%. Further, the IC50 in [1] came to 90 nM.
Turning to `Cc1c(-c2ccnc(N(C)C)n2)sc2ccc(Cl)cc12`, in series [14], the outcome was inactive. Moreover, the IC50 in series [1] is above 100000 nM. In addition, in series [3], the inhibition entry was “inactive”.
Consider `Cc1c(-c2ccnc(N)n2)sc2ccc(Cc3cccc(O)c3)cc12`, for which the inhibition is 82% in series [15]; 94% in [16]; 61% in series [17]; 53% in series [18]; 67% in series [19]; 55% in [20]. Besides, in series [1], the IC50 amounted to 20 nM. The compound also returned a solubility in series [12] of 10 µM (≈ 3.47 µg/mL).
Turning to `C[C@@H](N)c1ccc(C(=O)Nc2ccnc3[nH]ccc23)cc1` [Y-39983], the Activity entry in series [21] was “Non-toxic”.
Turning to `Cc1c(-c2c[nH]c3ncccc23)sc2ccc(Cl)cc12`, in series [1], the IC50 is above 10000 nM. The inhibition result in [3] is “inactive”.
The matching figures for `Cc1c(-c2ccnc(N)n2)sc2ccc(Cl)cc12`: 1500 nM and “inactive”.
As for `Cc1c(-c2ccnc(N)n2)sc2ccc(C(N)CC(C)C)cc12` (racemic), the IC50 in series [1] was determined as 30 nM.
Turning to `Cc1c(-c2ccncc2)sc2ccc(Cl)cc12`, the concentration for half-maximal inhibition (IC50) in series [1] is 28000 nM. The inhibition entry in series [3] was “inactive”.
Take `Cc1c(-c2ccnc(N)n2)sc2ccc(CN)cc12`: the IC50 in series [1] is 2200 nM.
Same read-out and setting: for `Cc1c(-c2ccnc(N)n2)sc2ccc(Cc3cccc(C(F)(F)F)c3)cc12` the value was 8600 nM.
